Assays:
[1] = Kinetic aqueous solubility of compound in HEPES buffer at pH 7.4 at 500 uM measured after 90 mins by spectrophotometry analysis; format: physicochemical
Outline: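 Compound-saturated HEPES buffer (pH 7.4, from DMSO stocks, 500 μM) shaken 90 min at room temperature, filtered, then diluted with an equal volume of acetonitrile.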

[2] = Stability in human plasma assessed as parent compound remaining at 5 uM measured after 1 hr by LC-MS/MS analysis relative to control; format: ADME, cell-free; details: read-out: Stability
Outline: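 Compound at 5 μM incubated 1 h at 37 °C in 50% human plasma in PBS; % remaining determined by LC–MS.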

[3] = Permeability of the compound at 500 uM after 20 hrs by PAMPA; format: ADME
Outline: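 Artificial membrane permeation with 500 μM compound in the donor compartment; after 20 h, receiver wells read by spectrophotometry and % flux derived by normalizing to flux across a blank filter.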

[4] = Microsomal stability in human liver microsomes assessed as intrinsic clearance at 1 uM measured up to 50 mins in presence of NADPH by LC-MS/MS analysis; format: ADME, Microsome
Outline: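 Oxidative stability in NADPH-supplemented human liver microsomes; compound at 1 μM, depletion followed by LC–MS/MS for up to 50 min at 37 °C. Intrinsic clearance calculated from half-life, assay volume and microsomal protein amount (μL/min/mg).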

Row | Kinetic_solubility [1] [µM] | remaining at 1 h, 5 µM [2] [%] | permeability [3] [%] | CLH [4] [µL/min/mg] | SMILES
1 | 476 | 100 | 23 | 8.8 | O=C(O)c1ccc(OCc2c(-c3c(Cl)cccc3C(F)(F)F)noc2-c2cn[nH]c2)cc1
2 | 436 | 74.2 | 40.9 | 57.8 | O=C(O)c1ccc(OCc2c(-c3c(Cl)cccc3C(F)(F)F)noc2-c2cc[nH]c2)cc1

The remaining lines, values behind:

Row | SMILES | Kinetic_solubility [1] [µM] | remaining at 1 h, 5 µM [2] [%] | permeability [3] [%] | CLH [4] [µL/min/mg]
3 | O=C(O)c1ccc(-c2nn(C(=O)c3c(Cl)cccc3C(F)(F)F)c3ccccc23)cc1 | 423 | 95.5 | 29.7 | 0.4
4 | O=C(O)c1ccc(NCc2c(-c3c(Cl)cccc3C(F)(F)F)noc2-c2cc[nH]c2)cc1 | 460 | 79.1 | 36.1 | 31.2
5 | O=C(O)c1ccc(OCc2c(-c3c(Cl)cccc3C(F)(F)F)noc2-c2cc[nH]c2)cc1F | 445 | 97.1 | 37.3 | 77
6 | O=C(O)c1ccc(OCc2c(-c3c(Cl)cccc3C(F)(F)F)noc2-c2ccc[nH]2)cc1 | 421 | 89.5 | 50.5 | 68
7 | O=C(O)c1ccc(/C=C/c2c(-c3c(Cl)cccc3C(F)(F)F)noc2-c2cc[nH]c2)cc1 | 392 | 59.5 | 40.3 | 69
